From PMC5518789 (Journal of bone and mineral research : the official journal …, 2017)
“Also recorded” adds a separate entry of the source.

Columns and labels:
[1] = test system: PTHrP(1-15)-mAb; test: Dot blot with PTHrP; type: binding; settings: nitrocellulose, 100, 10 and 1 ng, chemiluminescence
Procedure, shortened: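 The test peptide, PTHrP(1-141), PTHrP(1-37), PTH(1-34) and IL-8 were each spotted at 100, 10 and 1 ng onto nitrocellulose under nondenaturing conditions. Blots were probed with an N-terminal PTHrP(1-15) monoclonal antibody and developed by chemiluminescence.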

[2] = test system: PTHrP(12-48) polyclonal Ab; test: Dot blot with PTHrP; type: binding, chicken; settings: nitrocellulose, nondenaturing, 100, 10 and 1 ng, chemiluminescence
Procedure, shortened: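 The peptide panel (test peptide, PTHrP(1-141), PTHrP(1-37), PTH(1-34), IL-8) was spotted at 100, 10 and 1 ng on nitrocellulose without denaturation. The probe was a chicken polyclonal IgY raised against the KLH-conjugated test peptide, depleted of PTHrP(1-37) by negative selection and affinity-purified on a test-peptide column. Detection was by chemiluminescence.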

[3] = test system: PTHR1 (PTHR1-expressing SaOS2 cells); settings: cited from earlier work
[4] = test system: PTHR1 (PTHR1-expressing SaOS2 cells); test: Competitive cAMP ELISA in SaOS2 cells; type: cell-based, human; settings: PTH(1-34) 1 and 10 nM, 10 min, IBMX pretreatment, representative of three independent experiments
Procedure, shortened: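 SaOS2 cells were grown in RPMI 1640 with 10% FBS and antibiotics at 37°C and 5% CO₂, with medium changed every 3 days. Confluent cultures were serum-starved for 6 h, pretreated with IBMX for 15 min, then exposed to ligand for 10 min. Cells were lysed, and cAMP was quantified by a competitive ELISA kit following the manufacturer's protocol.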

[5] = test system: human OCLs and their precursors (PBMCs); test: Internalization assay in human osteoclasts and precursors; type: cell-based
Procedure, shortened: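 Thawed human PBMCs were seeded at 500,000 cells/well on chamber slides in alpha-MEM + 10% FBS with mCSF (25 ng/mL) ± RANKL (50 ng/mL) at 37°C, 5% CO₂. On day 7, test peptide (100 nM) was added with serum for 15, 30, 60 or 90 min. Cells were fixed in 4% paraformaldehyde (4°C, 15 min), permeabilised with 0.02% Triton X-100 and blocked with BlokHen 1:10. They were stained with chicken anti-test-peptide antibody plus DAPI, with a no-primary control, and imaged by fluorescence or confocal microscopy.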

[6] = test system: PTHrP(12-48) Ab; test: Western blot with PTHrP; type: binding, chicken; settings: SDS-PAGE (12%) immunoblot; PTHrP(12-48) 1 mM, 100 µM, 10 µM; two independent series of experiments
Procedure, shortened: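 Peptides and IL-8 were run on 12% SDS-PAGE and transferred to nitrocellulose. Blots were blocked for 30 min in BlokHen (1:10 in water), then washed in PBS with 0.05% Tween-20. They were probed with chicken polyclonal IgY (raised against KLH-conjugated PTHrP(12-48) and PEG-precipitated from egg yolk) or a PTHrP(1-15) monoclonal, then a secondary antibody. Detection was by chemiluminescence. Blots were stripped for 30 min at RT and reprobed for IL-8.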

[7] = test system: mesenchymal lineage cells; test: Effect on mesenchymal lineage cells; type: cell-based; settings: in vitro or in vivo; data not shown
[8] = test system: PTHR1 (SaOS2 or any other PTHR1-expressing cell); test: PTHR1 antagonism of PTHrP; type: cell-based, human; settings: data not shown
[9] = test system: other resident bone and bone marrow cells; test: Uptake in other resident bone and bone marrow cells; type: cell-based; settings: in vitro or in vivo; data not shown
[10] = test system: human OCL precursors and differentiated OCLs (PBMCs); test: Cleaved caspase 3; type: cell-based; settings: for total cells positive for cleaved caspase-3, controls day 0: OCL precursors, vehicle or mCSF without or with RANKL on day 0, 24 h
Procedure, shortened: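 Frozen human PBMCs were thawed at 37°C and seeded at 500,000 cells/well on chamber slides in alpha-MEM + 10% FBS with mCSF (25 ng/mL) ± RANKL (50 ng/mL) at 37°C, 5% CO₂. Cells were treated 24 h with test peptide (50 nM) or TNFα (200 ng/mL) on day 0 or day 7. They were then fixed, permeabilised and stained with anti-cleaved caspase 3 (Asp175) at 1:400 plus a 1 h secondary, with DAPI nuclei. Positive cells were counted by fluorescence or confocal microscopy.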

[11] = test system: cells (PTHR1-dependent); settings: cited from earlier work
[12] = test system: human OCL precursors / OCLs (PBMCs); test: Osteoclastogenesis, TRAP+ MNC count; type: cell-based; settings: RANKL 50 ng/mL + mCSF 25 ng/mL versus mCSF; day 10; Fig. 3A, p < 0.001

Q: Which “recognition by PTHrP(1-15) mAb” value [1] does the source give for “IL-8: interleukin 8, control in dot blots” here?
A: The value was “not recognized by either PTHrP Ab”.

Q: And the “recognition by PTHrP(12-48) Ab” value [2]?
A: The value was “not recognized by either PTHrP Ab”.

Q: What does the source list for “PTH(1-34): activates cAMP production via PTHR1, used as a positive control (SVSEIQLMHNLGKHLNSMERVEWLRKKLQDVHNF; Parathyroid hormone; UniProt P01270 32-65, looked up, fragment)”?
A: activation of cAMP production via PTHR1 (literature) ([3]; 50 nM): activates cAMP production via PTHR1; cAMP production (positive control) [4]: stimulated cAMP production; also recorded: stimulated the expected increase in cAMP

Q: Which results are given for “PTHrP(1-36): PTHR1 ligand to which SaOS2 cells respond [reference compound]”?
A: SaOS2 response / activation of Gαs ([3]; SaOS2 cells, 36 (response), 42 (Gαs)): trigger the activation of Gαs; internalization into day 7 cells ([5]; PTHrP(1-36), similar treatment (Supplemental Fig. 2)): no internalization

Q: For “PTHrP(1-37): N-terminal peptide used in dot blots and ELISA”, which “recognition by PTHrP(1-15) mAb” value [1] is on record?
A: Its value is “recognized an antigen present in full-length PTHrP(1-141) as well as PTHrP(1-37)”.

Q: Which results are given for “PTHrP(1-141): full-length recombinant PTHrP, gift of Dr. T.J. Martin”?
A: recognition by PTHrP(1-15) mAb [1]: recognized an antigen present in full-length PTHrP(1-141); recognition by PTHrP(12-48) Ab [2]: but not PTHrP(1-141)

Q: What does the source list for “PTHrP(12-48): unique peptide fragment of parathyroid hormone-related protein (PTHrP); New England Peptides Inc. (GKSIQDLRRRFFLHHLIAEIHTAEIRATSEVSPNSKP; Parathyroid hormone-related protein; UniProt P12272 48-84, looked up, fragment)”?
A: recognition by PTHrP(12-48) Ab [6]: specifically recognized the 4-kDa PTHrP(12-48); also recorded: specifically recognized by PTHrP(12-48) Ab; effect on mesenchymal lineage cells [7]: unable to show an effect of PTHrP(12-48) on mesenchymal lineage cells; antagonist or partial antagonist action at PTHR1 ([8]; SaOS2 or any other PTHR1-expressing cell): unable to show any significant antagonist or partial antagonist actions; antagonism of PTHrP(1-36) agonist activity at PTHR1 [8]: nor does PTHrP(12-48) antagonize agonist activity of PTHrP(1-36) at the PTHR1; uptake in other resident bone and bone marrow cells [9]: unable to show an effect of PTHrP(12-48) on mesenchymal lineage cells or observe any apparent uptake in other resident bone and bone marrow cells; recognition by PTHrP(1-15) mAb [1]: but not PTHrP(12-48); time to internalization into primary human OCLs and their precursors ([5]; 100 nM, day 7 cells, immunofluorescence): ≤ 60 min; internalization into OCLs ([5]; 100 nM, in presence of serum, day 7 cells, mCSF (25 ng/mL)+RANKL (50 ng/mL), 15, 30, 60 and 90 min, immunofluorescence, three independent experiments): observed in OCLs 60 min after the addition; internalization into mononuclear cells (precursors) ([5]; 100 nM, mCSF alone, Fig. 2H panel iv, immunofluorescence): observed in mononuclear cells cultured in the presence of mCSF alone; cleaved caspase 3-positive cells, day 7 ([10]; 50 nM, 24 h, cells cultured for 7 days, Fig. 4C, D, p < 0.05): significantly increased the number of cleaved caspase 3-positive cells; cleaved caspase 3 increase compared with TNFα ([10]; PTHrP(12-48) 50 nM versus TNFα 200 ng/ml, 24 h): comparable to the effects observed following treatment with TNFα

Q: For “PTHrP(67-93): PTHrP fragment shown to translocate into cells (YLTQETNKVETYKEQPLKTPGKKKKGK; Parathyroid hormone-related protein; UniProt P12272 103-129, looked up, fragment)”, which translocation into cells [11] is on record?
A: The translocation into cells was “translocate into cells in a PTHR1-dependent fashion”.

Q: With “PTHrP(94-108): PTHrP fragment shown to translocate into cells (PGKRKEQEKKKRRTR; Parathyroid hormone-related protein; UniProt P12272 130-144, looked up, fragment)” as the molecule, how does the translocation into cells [11] read?
A: The translocation into cells was “translocate into cells in a PTHR1-dependent fashion”.

B1: mCSF: culture factor for osteoclast precursors, R&D Systems (protein, UniProt P07141 33-552, looked up)
Macrophage colony-stimulating …: KEVSEHCSHMIGNGHLKVLQQLIDSQMETSCQIAFEFVDQEQLDDPVCYLKKAFFLVQDIIDETMRFKDNTPNANATERLQELSNNLNSCFTKDYEEQNKACVRTFHETPLQLLEKIKNFFNETKNLLEKDWNIFTKNCNNSFAKCSSRDVVTKPDCNCLYPKATPSSDPASASPHQPPAPSMAPLAGLAWDDSQRTEGSSLLPSELPLRIEDPGSAKQRPPRSTCQTLESTEQPNHGDRLTEDSQPHPSAGGPVPGVEDILESSLGTNWVLEEASGEASEGFLTQEAKFSPSTPVGGSIQAETDRPRALSASPFPKSTEDQKPVDITDRPLTEVNPMRPIGQTQNNTPEKTDGTSTLREDHQEPGSPHIATPNPQRVSNSATPVAQLLLPKSHSWGIVLPLGELEGKRSTRDRRSPAELEGGSASEGAARPVARFNSIPLTDTGHVEQHEGSSDPQIPESVFHLLVPGIILVLLTVGGLLFYKWKWRSHRDPQTLDSSVGRPEDSSLTQDEDRQVELPV
Q: With B1 as the molecule, how does the “total cells positive for cleaved caspase-3, controls day 0” value [10] read?
A: Its value is “less than 25%”.

B2: RANKL: receptor activator of NF-κB ligand, R&D Systems (protein, UniProt O14788 140-317, looked up)
Tumor necrosis factor ligand …: IRAEKAMVDGSWLDLAKRSKLEAQPFAHLTINATDIPSGSHKVSLSSWYHDRGWAKISNMTFSNGKLIVNQDGFYYLYANICFRHHETSGDLATEYLQLMVYVTKTSIKIPSSHTLMKGGSTKYWSGNSEFHFYSINVGGFFKLRSGEEISIEVSNPSLLDPDQDATYFGAFKVRDID
Q: For B2, which “number of TRAP+ MNCs, effect of RANKL” value [12] is on record?
A: Its value is “significantly increased the number of TRAP+ MNCs”.

Q: And the “total cells positive for cleaved caspase-3, controls day 0” value [10]?
A: Its value is “less than 25%”.
